Publication PMC9378630 (Chemmedchem, 2022)
Several values for one entry are separate records, joined by “and”; a condition that tells them apart may be missing. Equal values may be shown once. Read-outs that look alike come from different tables or passages of the source.

How the values were obtained:
human SLO3 and LRRC52 = target: T1, human SLO3 and LRRC52 (Homo sapiens, UniProt A8MYU2); type: cell-based; conditions: for hSLO3 current in the presence of compound, % of control: 10 μM, +60 mV, n=5 cells, mean±SD in text; for inhibition at 10 µM: HEK293, read-out: Inhibition at 10 μM [%] hSlo3
T1 sequence (A8MYU2 1-1149): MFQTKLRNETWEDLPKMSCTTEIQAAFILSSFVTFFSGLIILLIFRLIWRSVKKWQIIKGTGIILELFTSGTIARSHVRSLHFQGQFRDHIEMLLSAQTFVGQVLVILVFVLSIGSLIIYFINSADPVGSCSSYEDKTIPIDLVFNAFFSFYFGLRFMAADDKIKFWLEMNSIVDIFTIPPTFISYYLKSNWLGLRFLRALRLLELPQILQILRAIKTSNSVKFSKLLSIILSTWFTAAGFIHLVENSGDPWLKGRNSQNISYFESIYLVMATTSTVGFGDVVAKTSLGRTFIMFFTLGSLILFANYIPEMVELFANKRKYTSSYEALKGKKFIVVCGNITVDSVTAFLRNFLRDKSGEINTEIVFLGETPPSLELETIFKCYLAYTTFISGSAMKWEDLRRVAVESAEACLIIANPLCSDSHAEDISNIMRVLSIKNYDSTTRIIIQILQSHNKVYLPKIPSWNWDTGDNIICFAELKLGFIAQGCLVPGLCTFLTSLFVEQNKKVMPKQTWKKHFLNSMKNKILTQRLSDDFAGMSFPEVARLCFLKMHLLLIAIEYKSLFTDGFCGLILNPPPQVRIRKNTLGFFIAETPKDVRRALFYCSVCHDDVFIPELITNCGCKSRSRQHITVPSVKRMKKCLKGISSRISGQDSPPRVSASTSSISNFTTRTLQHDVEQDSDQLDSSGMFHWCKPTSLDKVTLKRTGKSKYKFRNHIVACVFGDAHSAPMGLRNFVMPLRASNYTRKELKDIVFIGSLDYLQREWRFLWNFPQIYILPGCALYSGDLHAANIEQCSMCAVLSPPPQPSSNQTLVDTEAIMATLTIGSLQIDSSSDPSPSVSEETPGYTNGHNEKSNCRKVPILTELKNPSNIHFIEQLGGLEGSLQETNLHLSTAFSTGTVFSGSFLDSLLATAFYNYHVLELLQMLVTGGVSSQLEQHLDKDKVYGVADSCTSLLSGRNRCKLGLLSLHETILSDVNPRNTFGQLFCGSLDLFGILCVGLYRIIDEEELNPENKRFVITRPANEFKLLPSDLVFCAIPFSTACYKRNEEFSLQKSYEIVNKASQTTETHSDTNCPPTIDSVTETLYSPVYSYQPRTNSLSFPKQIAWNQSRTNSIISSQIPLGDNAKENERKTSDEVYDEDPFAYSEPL
T1 sequence (Q8N7C0 24-313 partner): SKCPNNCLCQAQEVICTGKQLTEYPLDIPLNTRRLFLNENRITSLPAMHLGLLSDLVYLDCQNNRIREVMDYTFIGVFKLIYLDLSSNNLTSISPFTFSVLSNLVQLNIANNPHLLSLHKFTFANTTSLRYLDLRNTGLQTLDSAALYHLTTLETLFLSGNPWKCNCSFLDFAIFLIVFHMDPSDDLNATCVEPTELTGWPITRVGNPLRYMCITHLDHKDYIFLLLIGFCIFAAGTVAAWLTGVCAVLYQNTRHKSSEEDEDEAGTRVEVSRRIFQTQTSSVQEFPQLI

[1] = AlamarBlue cytotoxicity assay in human sperm; type: cell-based; conditions: human, human sperm
How it was run: (§1)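 Sperm isolated by centrifugation: liquefied at 37 °C, HTF-washed twice, 800×g, resuspended in Low/Low (low pH/low K+) buffer. Mixed with test compound (2.2x in Low/Low). 8 half-log concentrations, 100 μM to 32 nM final, in duplicate. AlamarBlue at 37 °C, 560/590 nm fluorescence every 15 min over 3 h. IC50 from concentration-response fit.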

CatSper [2] = target: T2, CatSper (Homo sapiens, UniProt Q7RTX7+Q86XQ3+Q8NEC5+Q96P56); test: Whole cell patch clamp electrophysiology of ICatSper in human sperm; type: cell-based; conditions: for Inhibition (block) of the inward ICatSper: 10 μM compound, human sperm, CsDVF
How it was run: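 Swim-up sperm, seal at cytoplasmic droplet in HS buffer (pH 7.4), 12–18 MΩ pipettes with CsDVF internal. Break-in by 1 ms 450 mV pulses. Control current in CsDVF bath, then 10 μM compound for ~8–10 s. Ramp −80 to +80 mV from 0 mV every 3 s. Current density at ±80 mV, room temperature. Washout with CsDVF.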

CatSper [3] = target: T2, CatSper; test: Progesterone-induced calcium uptake; type: cell-based
IMR‐90 fibroblasts = test: AlamarBlue cytotoxicity assay in IMR-90 fibroblasts; type: cell-based, human; conditions: at concentrations fully inhibiting CatSper; AlamarBlue, 2 h
How it was run: (§2)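 IMR-90 lung fibroblasts cultured 2 weeks in EMEM + 10% FBS, split 2–4 days before use, trypsin-EDTA detached and resuspended in culture medium. Added to test compound (2.2x in Low/Low buffer). 8 half-log concentrations, 100 μM to 32 nM final, in duplicate. AlamarBlue added, 37 °C, fluorescence 560/590 nm read every 30 min over 7 h. IC50 from concentration-response fit.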

[4] = as above; type: cell-based, human; conditions: human, IMR-90 lung fibroblast cells
How it was run: as §2

human sperm [5] = test: CASA: progesterone-induced hyperactivated motility; type: cell-based; conditions: 10 μM compound, 100 nM progesterone, HAM measured after 4 h
hERG = hERG (Homo sapiens, UniProt Q12809); test: hERG manual patch-clamp in HEK293 cells; type: cell-based; conditions: HEK293 cells expressing hERG
Sequence of hERG (Q12809 whole entry): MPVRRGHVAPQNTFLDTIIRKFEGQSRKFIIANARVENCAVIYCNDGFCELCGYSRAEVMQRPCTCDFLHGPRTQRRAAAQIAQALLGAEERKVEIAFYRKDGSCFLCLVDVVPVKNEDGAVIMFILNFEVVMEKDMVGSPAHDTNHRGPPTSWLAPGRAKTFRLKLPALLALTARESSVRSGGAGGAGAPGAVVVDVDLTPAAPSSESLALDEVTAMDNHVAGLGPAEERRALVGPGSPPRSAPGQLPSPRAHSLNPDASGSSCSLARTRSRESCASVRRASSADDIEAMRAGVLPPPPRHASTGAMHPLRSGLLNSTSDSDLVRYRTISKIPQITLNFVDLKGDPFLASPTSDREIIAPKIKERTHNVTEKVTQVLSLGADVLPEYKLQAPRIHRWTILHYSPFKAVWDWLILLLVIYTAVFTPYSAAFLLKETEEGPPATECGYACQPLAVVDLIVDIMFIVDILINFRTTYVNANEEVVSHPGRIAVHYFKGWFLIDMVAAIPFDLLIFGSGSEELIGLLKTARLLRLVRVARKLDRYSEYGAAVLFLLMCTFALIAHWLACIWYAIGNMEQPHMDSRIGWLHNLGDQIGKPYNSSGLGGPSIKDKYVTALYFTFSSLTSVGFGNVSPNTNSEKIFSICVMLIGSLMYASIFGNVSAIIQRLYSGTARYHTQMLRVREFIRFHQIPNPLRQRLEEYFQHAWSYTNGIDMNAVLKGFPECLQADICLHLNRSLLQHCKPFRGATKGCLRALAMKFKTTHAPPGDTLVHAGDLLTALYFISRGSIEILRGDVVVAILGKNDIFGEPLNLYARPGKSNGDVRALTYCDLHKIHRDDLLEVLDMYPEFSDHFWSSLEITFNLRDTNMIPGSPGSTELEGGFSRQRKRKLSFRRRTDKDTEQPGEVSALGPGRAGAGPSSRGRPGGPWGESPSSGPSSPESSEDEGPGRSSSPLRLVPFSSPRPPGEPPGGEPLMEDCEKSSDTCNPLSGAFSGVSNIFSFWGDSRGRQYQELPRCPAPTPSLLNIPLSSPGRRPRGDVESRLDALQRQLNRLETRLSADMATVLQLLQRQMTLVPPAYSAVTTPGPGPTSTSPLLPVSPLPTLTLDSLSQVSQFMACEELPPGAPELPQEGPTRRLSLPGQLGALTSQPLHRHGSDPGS

hCav1.2 = hCav1.2 (Homo sapiens, UniProt Q13936); test: hCav1.2 FLIPR assay in stably expressing cell line; type: cell-based; conditions: read-out: Inhibition at 10 μM [%] hCav1.2
Sequence of hCav1.2 (Q13936 whole entry): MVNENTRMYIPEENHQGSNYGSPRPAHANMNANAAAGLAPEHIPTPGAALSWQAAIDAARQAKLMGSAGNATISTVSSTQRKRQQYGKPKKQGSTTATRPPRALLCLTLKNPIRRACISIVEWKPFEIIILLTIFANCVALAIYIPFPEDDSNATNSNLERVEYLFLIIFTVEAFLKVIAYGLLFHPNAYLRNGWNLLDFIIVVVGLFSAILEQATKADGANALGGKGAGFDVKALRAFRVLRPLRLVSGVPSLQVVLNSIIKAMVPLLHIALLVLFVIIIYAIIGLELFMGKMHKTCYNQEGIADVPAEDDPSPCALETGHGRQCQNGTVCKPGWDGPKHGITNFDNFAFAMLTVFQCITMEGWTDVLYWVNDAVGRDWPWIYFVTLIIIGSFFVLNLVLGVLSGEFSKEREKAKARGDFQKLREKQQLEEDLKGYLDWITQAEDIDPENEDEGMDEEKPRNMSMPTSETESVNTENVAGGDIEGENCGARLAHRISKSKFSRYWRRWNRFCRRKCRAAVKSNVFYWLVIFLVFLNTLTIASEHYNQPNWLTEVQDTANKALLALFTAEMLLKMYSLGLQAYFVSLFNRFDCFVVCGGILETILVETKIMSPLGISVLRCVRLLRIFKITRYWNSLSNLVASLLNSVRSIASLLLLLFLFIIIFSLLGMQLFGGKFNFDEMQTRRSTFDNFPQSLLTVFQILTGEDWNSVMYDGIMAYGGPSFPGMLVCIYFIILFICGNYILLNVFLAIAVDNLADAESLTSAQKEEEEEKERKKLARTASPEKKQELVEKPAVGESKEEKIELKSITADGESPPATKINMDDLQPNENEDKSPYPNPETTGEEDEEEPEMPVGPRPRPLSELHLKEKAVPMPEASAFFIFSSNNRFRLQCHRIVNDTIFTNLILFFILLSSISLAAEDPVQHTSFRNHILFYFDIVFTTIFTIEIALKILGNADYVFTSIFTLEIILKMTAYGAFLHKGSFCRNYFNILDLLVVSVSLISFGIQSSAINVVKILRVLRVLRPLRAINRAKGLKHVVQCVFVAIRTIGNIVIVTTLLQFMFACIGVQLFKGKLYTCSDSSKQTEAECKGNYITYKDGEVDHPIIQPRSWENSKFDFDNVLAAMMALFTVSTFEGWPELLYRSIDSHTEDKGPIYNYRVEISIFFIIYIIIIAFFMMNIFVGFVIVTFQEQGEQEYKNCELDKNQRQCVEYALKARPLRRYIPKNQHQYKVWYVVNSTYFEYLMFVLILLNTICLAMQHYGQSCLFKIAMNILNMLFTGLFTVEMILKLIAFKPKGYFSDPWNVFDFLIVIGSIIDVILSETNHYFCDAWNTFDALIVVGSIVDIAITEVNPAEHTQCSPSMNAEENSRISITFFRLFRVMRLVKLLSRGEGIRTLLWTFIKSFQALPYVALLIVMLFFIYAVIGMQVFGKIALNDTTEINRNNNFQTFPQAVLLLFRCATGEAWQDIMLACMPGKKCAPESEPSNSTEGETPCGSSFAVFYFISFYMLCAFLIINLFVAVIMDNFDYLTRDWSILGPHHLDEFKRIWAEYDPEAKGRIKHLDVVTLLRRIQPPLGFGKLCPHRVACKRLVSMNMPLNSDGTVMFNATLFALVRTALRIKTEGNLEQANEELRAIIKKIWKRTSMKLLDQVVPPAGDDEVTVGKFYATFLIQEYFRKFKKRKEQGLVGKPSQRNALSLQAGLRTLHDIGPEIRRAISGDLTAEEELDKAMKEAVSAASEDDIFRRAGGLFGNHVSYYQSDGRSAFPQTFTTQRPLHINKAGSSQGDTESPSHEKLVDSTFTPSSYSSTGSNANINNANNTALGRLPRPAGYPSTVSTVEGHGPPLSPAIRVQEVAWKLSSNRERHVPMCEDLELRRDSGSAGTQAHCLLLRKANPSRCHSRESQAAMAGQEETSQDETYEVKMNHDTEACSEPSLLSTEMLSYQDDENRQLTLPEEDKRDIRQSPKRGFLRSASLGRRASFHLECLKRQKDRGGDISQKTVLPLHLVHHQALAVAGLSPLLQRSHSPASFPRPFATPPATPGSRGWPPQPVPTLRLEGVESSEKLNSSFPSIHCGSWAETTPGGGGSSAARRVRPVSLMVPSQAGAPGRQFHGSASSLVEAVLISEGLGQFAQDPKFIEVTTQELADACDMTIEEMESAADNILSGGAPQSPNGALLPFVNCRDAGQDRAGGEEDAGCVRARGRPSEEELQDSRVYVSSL

hNav1.5 = hNav1.5 (Homo sapiens, UniProt Q14524); test: hNav1.5 manual patch-clamp in CHO cells; type: cell-based; conditions: read-out: Inhibition at 10 μM [%] hNav1.5
human sperm [6] = test: Computer-aided sperm analysis; type: cell-based; conditions: 10 μM, 4 h incubation with human sperm
How it was run: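 Motile sperm selected by swim-up into bicarbonate-free HAM's-F10 (37 °C, 5% CO2, 1 h), ≥10×10^6 cells/mL. Incubated 4 h with increasing test compound concentrations. CASA at 37 °C gives total and progressive motility from VAP, VSL, VCL, LIN and STR, as % of population. ≥10 fields/≥200 cells. Mean±SEM of ≥3 experiments; one-way ANOVA with Dunnett's test.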

human sperm [7] = test: AlamarBlue cytotoxicity assay in human sperm; type: cell-based; conditions: human sperm and IMR‐90 fibroblasts
How it was run: as §1

CatSper [8] = target: T2, CatSper; conditions: reported previously; cited from earlier work
human sperm [9] = test: CASA: PGE1-induced hyperactivated motility; type: cell-based; conditions: 100 nM compound, 100 nM PGE1, HAM measured after 4 h
[10] = read-out: Inhibition at 10 μM [%] CatSper
[11] = read-out: Inhibition (block) of the inward ICatSper

Row | Compound | hSLO3 current in the presence of compound, % of control (human SLO3 and LRRC52) | IC50 at 3 h [1] [µM] | inhibition at 10 µM (CatSper [2]; [10]) [%] | IC50 (CatSper [3]) [µM] | IC50 at 7 h [4] [µM] | inhibition at 10 µM (hCav1.2) [%] | inhibition at 10 µM (hNav1.5) [%] | inhibition at 10 µM (CatSper [2]; [11]) [%] | other results
1 | O=c1c2ccccc2c(Cc2ccc(Cl)cc2)nn1C1CCCNCC1 (stereo not drawn) [6 b, 2‐(Azepan‐4‐yl)‐4‐(4‐chlorobenzyl)phthalazin‐1(2H)‐one] | 66.3±8.5 % of control | 84 ± 10 | 100 | 8.3 ± 1.1 | 68 ± 5 |  |  |  | Inhibition (block) of the inward ICatSper (CatSper [2]): near complete inhibition; Effect on IMR‐90 viability (IMR‐90 fibroblasts): reduce viability slightly; Reduction of progesterone-induced HAM (human sperm [5]): statistically significant
2 | NC(N)=NC(=O)c1nc(Cl)c(N2CCCCCC2)nc1N [1 a, 3‐Amino‐5‐(azepan‐1‐yl)‐6‐chloro‐N‐(diaminomethylene)pyrazine‐2‐carboxamide] | 101.5±6.4 % of control | > 100 |  | 5.4 ± 0.6 | > 100 | 4 | 68 |  | inhibition at 10 µM (human SLO3 and LRRC52): -2%; inhibition at 10 µM (hERG): 92%
3 | N=c1n(CCN2CCCCC2)c2ccccc2n1CC(O)c1cccc(Br)c1 (stereo not drawn) [5 f, 1‐(3‐Bromophenyl)‐2‐(2‐imino‐3‐(2‐(piperidin‐1‐yl)ethyl)‐2,3‐dihydro‐1H‐benzo[d]imidazol‐1‐yl)ethan‐1‐ol] | 83.2±7.8 % of control | > 100 |  | 3.4 ± 0.4 | 83 ± 14 |  |  | 47 | Reversibility of ICatSper block on washout (CatSper [2]; washed out with CsDVF after 10 μM compound): apparent irreversible loss of channel function; Progressive motility (CASA) (human sperm [6]): substantially reduced; Total motility (CASA) (human sperm [6]): substantially reduced
4 | COCC(=O)O[C@]1(CCN(C)CCCc2nc3ccccc3[nH]2)CCc2cc(F)ccc2[C@@H]1C(C)C [Mibefradil, reference compound] |  | 25 ± 2 |  |  | 22 ± 1 |  |  |  | Separation between potencies for blocking calcium influx and cytotoxicity (human sperm [7]): low separation; Reversibility of CatSper block (CatSper [8]): irreversible loss of channel function
5 | O=C(Nc1cccc(C(F)(F)F)c1)N1CCN(c2cccc(C(F)(F)F)c2)CC1 [4 a, N ,4‐Bis(3‐(trifluoromethyl)phenyl)piperazine‐1‐carboxamide] |  | > 100 | 83 | 4.9 ± 0.6 | > 100 | 65 | 95 | 84 | hSLO3 current in the presence of compound, % of control (human SLO3 and LRRC52; 10 µM): 24.6±9.1 % of control and 25 % of control; inhibition at 10 µM (human SLO3 and LRRC52): 75%; Progressive motility (CASA) (human sperm [6]): substantially reduced; Total motility (CASA) (human sperm [6]): substantially reduced; Reduction of progesterone-induced HAM (human sperm [5]): statistically significant
6 | OC1(c2ccc(Cl)cc2)CCN(Cc2c[nH]c3ccccc23)CC1 [2 a, 4‐(4‐Chlorophenyl)‐1‐(1H‐indol‐3‐ylmethyl)‐4‐piperidinol] |  | > 100 | 73 | 7.5 ± 1.3 | > 100 | 39 | 77 | 65 | Inhibition of PGE1-induced HAM (human sperm [9]): greatly reduced HAM; inhibition at 10 µM (hERG): 100%; Effect on IMR‐90 viability (IMR‐90 fibroblasts): reduce viability slightly
7 | CN1CCCC(n2nc(Cc3ccc(Cl)cc3)c3ccccc3c2=O)CC1 (stereo not drawn) [6 a, azelastine, reference compound] |  |  |  | 5.4 ± 0.4 |  |  |  |  | 
8 | c1ccc(CN2CCC(c3c[nH]c4ccccc34)CC2)cc1 [2 l, 3‐(1‐benzylpiperidin‐4‐yl)‐1H‐indole] |  |  |  | > 100 |  |  |  |  | 
9 | CCN(CC)CCNC(=O)C1CCN(c2ccc3nnc(-c4cccc(C)c4)n3n2)CC1 [7 a, N ‐(2‐(Diethylamino)ethyl)‐1‐(3‐(m–tolyl)‐[1,2,4]triazolo[4,3‐b]pyridazin‐6‐yl)piperidine‐4‐carboxamide] |  | > 100 |  | 20 ± 1 | > 100 | -9 |  | 89 | hSLO3 current in the presence of compound, % of control (human SLO3 and LRRC52; 10 µM): 37.5±5.6 % of control and 38 % of control; Progressive motility (CASA) (human sperm [6]): substantially reduced; Total motility (CASA) (human sperm [6]): substantially reduced; Reduction of progesterone-induced HAM (human sperm [5]): statistically significant
10 | N=C(N)NC(=O)c1nc(Cl)c(N)nc1N [1 d, amiloride, reference compound] |  |  |  | > 100 |  |  |  |  | 
11 | Cc1cc(C)c2nc(C)cc(NCCc3ccccc3)c2c1 [3 a, 2,6,8‐Trimethyl‐N‐(2‐phenylethyl)‐4‐quinolinamine] | 58.5±12.5 % of control | > 100 | 96 | 3.6 ± 0.6 | 96 ± 5 | 10 | 94 |  | inhibition at 10 µM (human SLO3 and LRRC52): 42%; inhibition at 10 µM (hERG): 100%; Inhibition (block) of the inward ICatSper (CatSper [2]): near complete inhibition
